Data: ChEMBL document CHEMBL4613215, “Structure-Activity Relationships for a Series of (Bis(4-fluorophenyl)methyl)sulfinyl Alkyl Alicyclic Amines at the Dopamine Transporter: Functionalizing the Terminal Nitrogen Affects Affinity, Selectivity, and Metabolic Stability” (J Med Chem, 2020)

Assays:
[1] = target: Sigma non-opioid intracellular receptor 1 (Cavia porcellus, UniProt Q60492); test: Displacement of [3H]-(+)-pentazocine from Sigma1 receptor in guinea pig cortex membranes incubated for 120 mins by microbeta scintillation counting method; assay type: cell membranes
Sequence of Sigma non-opioid intracellular receptor 1 (Q60492 whole entry): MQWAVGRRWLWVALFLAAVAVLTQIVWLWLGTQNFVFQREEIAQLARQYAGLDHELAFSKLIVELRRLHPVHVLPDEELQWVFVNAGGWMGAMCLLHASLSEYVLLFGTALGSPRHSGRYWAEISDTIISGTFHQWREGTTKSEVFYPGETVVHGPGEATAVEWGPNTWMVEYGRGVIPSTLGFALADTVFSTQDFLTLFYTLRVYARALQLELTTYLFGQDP

[2] = target: Sodium-dependent dopamine transporter (Rattus norvegicus, UniProt P23977); test: Displacement of [3H]WIN35428 from DAT in Sprague-Dawley rat striatum membranes incubated for 120 mins by microbeta scintillation counting method; assay type: cell membranes, Membrane
Sequence of Sodium-dependent dopamine transporter (Rattus norvegicus, UniProt P23977) (P23977 whole entry): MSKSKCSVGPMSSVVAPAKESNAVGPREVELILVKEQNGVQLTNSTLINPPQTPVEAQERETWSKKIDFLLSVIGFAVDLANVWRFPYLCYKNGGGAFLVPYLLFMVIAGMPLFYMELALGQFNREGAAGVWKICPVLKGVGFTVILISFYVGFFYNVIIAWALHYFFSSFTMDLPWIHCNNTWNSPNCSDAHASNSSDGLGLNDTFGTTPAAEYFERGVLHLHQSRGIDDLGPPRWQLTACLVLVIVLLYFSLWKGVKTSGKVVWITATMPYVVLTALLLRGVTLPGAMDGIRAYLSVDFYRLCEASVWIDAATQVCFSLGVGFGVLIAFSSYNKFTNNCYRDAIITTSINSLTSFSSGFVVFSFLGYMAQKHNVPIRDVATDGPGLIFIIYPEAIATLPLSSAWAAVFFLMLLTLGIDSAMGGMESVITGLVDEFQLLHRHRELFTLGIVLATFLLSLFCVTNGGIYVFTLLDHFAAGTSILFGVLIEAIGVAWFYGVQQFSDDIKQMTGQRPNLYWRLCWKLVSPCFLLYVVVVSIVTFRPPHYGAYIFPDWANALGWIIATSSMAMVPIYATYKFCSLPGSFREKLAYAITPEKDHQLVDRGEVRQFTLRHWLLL

[3] = Stability in mouse liver microsomes at 10 uM after 60 mins in presence of NADPH by LC-MS/MS analysis; assay type: ADME, Microsome; details: 1 h
[4] = target: Sodium-dependent serotonin transporter (Rattus norvegicus, UniProt P31652); test: Displacement of [3H]citalopram from SERT in Sprague-Dawley rat midbrain membranes incubated for 60 mins by microbeta scintillation counting method; assay type: cell membranes, Membrane
Sequence of Sodium-dependent serotonin transporter (P31652 whole entry): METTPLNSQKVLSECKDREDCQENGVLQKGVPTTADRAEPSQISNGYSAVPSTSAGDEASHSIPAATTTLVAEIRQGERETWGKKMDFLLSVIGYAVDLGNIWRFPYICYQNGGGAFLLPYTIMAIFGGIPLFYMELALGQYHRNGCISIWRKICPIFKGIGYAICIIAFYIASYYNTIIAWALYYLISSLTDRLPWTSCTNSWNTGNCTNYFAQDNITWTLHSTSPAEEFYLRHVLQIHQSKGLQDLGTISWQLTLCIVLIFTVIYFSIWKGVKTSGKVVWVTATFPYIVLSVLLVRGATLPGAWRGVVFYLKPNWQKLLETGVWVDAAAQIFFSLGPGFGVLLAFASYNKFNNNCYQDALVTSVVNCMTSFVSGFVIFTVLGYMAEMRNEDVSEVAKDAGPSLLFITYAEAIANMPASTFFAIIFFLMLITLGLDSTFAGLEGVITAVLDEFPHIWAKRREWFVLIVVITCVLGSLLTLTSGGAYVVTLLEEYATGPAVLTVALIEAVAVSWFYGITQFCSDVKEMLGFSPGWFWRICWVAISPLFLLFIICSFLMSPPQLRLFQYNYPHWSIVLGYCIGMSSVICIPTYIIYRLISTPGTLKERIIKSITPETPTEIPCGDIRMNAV

Rattus norvegicus = organism: Rattus norvegicus; test: Selectivity ratio of Ki for displacement of [3H]citalopram from in SERT Sprague-Dawley rat midbrain membranes to Ki for displacement of [3H]WIN 35428 from DAT in Sprague-Dawley rat striatum membranes
[5] = target: Voltage-gated inwardly rectifying potassium channel KCNH2 (Homo sapiens, UniProt Q12809); test: Inhibition of human ERG
Sequence of Voltage-gated inwardly rectifying potassium channel KCNH2 (Q12809 whole entry): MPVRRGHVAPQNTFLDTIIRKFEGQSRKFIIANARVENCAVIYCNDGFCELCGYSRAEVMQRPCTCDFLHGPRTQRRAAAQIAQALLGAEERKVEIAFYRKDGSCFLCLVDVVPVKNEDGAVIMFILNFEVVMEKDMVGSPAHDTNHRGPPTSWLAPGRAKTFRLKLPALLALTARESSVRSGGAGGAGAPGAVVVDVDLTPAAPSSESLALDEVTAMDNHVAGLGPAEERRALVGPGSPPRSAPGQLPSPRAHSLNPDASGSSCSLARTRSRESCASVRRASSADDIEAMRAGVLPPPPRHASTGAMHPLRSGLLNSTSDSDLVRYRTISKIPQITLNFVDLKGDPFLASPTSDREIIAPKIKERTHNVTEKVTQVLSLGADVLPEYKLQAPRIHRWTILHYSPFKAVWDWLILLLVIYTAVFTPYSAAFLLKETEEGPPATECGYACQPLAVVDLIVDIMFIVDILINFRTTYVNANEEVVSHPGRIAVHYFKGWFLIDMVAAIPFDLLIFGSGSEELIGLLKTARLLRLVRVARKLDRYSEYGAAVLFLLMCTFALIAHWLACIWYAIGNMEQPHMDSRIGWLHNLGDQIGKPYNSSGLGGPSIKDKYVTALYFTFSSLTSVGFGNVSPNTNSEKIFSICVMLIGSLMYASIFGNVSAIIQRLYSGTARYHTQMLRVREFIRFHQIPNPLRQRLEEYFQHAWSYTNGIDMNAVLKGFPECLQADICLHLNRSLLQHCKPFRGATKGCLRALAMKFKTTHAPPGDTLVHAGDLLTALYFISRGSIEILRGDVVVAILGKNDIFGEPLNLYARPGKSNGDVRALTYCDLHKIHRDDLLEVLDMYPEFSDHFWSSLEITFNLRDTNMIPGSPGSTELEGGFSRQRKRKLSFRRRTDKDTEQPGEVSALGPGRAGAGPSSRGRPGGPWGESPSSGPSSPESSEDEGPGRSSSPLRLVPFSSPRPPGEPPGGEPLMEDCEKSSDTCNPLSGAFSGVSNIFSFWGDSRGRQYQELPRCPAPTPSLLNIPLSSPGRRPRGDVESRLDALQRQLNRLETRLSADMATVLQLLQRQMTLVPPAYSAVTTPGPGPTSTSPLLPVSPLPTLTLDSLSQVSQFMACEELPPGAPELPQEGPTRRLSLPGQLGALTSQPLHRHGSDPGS

[6] = Effect on locomotor activity in mouse assessed as increase in total ambulations at 1 to 30 mg/kg, ip measured during 30 mins of 2 hrs test by open field test; assay type: ADME, organism-based; details: in vivo
Method in brief: (§1)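 Mice acclimatized ~2 h, injected i.p. then placed immediately in open-field chambers with infrared beam arrays; beam breaks over 2 h converted to distance; maximum distance per 30 min reported; n=6 per group, each mouse used once; two-way ANOVA (Drug, Dose) with Tukey post-hoc versus vehicle.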

[7] = Stability in mouse liver microsomes assessed as parent compound remaining at 10 uM after 60 mins in presence of NADPH by LC-MS/MS analysis; assay type: ADME, Microsome; details: read-out: Stability
[8] = Half life in human liver microsomes at 10 uM after 60 mins in presence of NADPH by LC-MS/MS analysis; assay type: ADME, Microsome; details: for half-life at 10 µM: liver microsomes
[9] = Stability in human liver microsomes assessed as parent compound remaining at 10 uM after 60 mins in presence of NADPH by LC-MS/MS analysis; assay type: ADME, Microsome; details: read-out: Stability
[10] = Drug metabolism in mouse liver microsomes assessed as 1-(2-((Bis(4-fluorophenyl)methyl)thio)ethyl)-3,5-cis-dimethylpiperazine metabolite formation by HPLC/MS analysis; assay type: ADME, Microsome
[11] = target: T1, Sodium-dependent dopamine transporter (Homo sapiens, UniProt Q01959); test: Displacement of [3H]WIN35428 from DAT (unknown origin) transiently expressed in COS7 cells incubated for > 90 mins by beta scintillation counting method; assay type: cell-based, COS-7
T1 sequence (Q01959 whole entry): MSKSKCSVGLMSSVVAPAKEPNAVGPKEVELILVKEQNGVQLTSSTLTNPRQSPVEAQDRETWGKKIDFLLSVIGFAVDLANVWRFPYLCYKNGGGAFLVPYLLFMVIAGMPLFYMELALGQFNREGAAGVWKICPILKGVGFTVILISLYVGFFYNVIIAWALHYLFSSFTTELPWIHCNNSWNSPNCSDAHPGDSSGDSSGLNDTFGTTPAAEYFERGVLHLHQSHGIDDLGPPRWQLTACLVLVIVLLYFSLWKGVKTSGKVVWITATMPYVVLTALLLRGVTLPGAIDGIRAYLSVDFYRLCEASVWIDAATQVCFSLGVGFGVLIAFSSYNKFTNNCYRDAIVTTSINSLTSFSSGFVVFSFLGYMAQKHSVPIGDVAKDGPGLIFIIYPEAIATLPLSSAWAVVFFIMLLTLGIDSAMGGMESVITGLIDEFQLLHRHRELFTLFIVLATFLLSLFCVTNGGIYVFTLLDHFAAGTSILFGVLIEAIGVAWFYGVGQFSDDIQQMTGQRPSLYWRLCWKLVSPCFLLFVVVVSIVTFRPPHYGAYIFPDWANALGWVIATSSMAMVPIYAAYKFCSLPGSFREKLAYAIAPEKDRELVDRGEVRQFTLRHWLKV

[12] = target: T1, Sodium-dependent dopamine transporter; test: Inhibition of human DAT transiently expressed in COS7 cells assessed as reduction in [3H]-DA uptake measured after 5 mins by beta-scintillation counting method; assay type: cell-based, COS-7
[13] = Half life in mouse liver microsomes at 10 uM in presence of NADPH by LC-MS/MS analysis; assay type: ADME, Microsome
[14] = Effect on locomotor activity in mouse assessed as increase in total ambulations at 1 to 10 mg/kg, ip measured during 30 mins of 2 hrs test by open field test; assay type: ADME, organism-based; details: in vivo; method in brief: as §1
[15] = Displacement of [3H]WIN35428 from DAT Y156F mutant (unknown origin) transiently expressed in COS7 cells incubated for > 90 mins by beta scintillation counting method; assay type: cell-based, Homo sapiens; details: cos-7
Homo sapiens = organism: Homo sapiens; test: Selectivity ratio of Ki for displacement of [3H]WIN35428 from DAT Y156F mutant (unknown origin) transiently expressed in COS7 cells to Ki for displacement of [3H]WIN35428 from DAT (unknown origin) transiently expressed in COS7 cells; assay type: cell-based
[16] = Selectivity ratio of IC50 for inhibition of human ERG to Ki for displacement of [3H]WIN 35428 from DAT in Sprague-Dawley rat striatum membranes

Q: Which Ki [1] does the source give for `[O-][S+](CCN1CCN(CC(O)Cc2ccc(C(F)(F)F)cc2)CC1)C(c1ccc(F)cc1)c1ccc(F)cc1` (stereo not given) here?
A: 147 nM

Q: What about the Ki [2] of the same molecule?
A: 11.7 nM

Q: And the Stability [3]?
A: Unstable

Q: What about the Ki [4] of the same molecule?
A: 11.6 µM

Q: And the Ratio Ki (Rattus norvegicus)?
A: 991

Q: For `OC(Cc1ccc(C(F)(F)F)cc1)CN1CCN(CCSC(c2ccc(F)cc2)c2ccc(F)cc2)CC1` (stereo not given), which Ki [1] is on record?
A: 187 nM

Q: And the Ki [2]?
A: 23.4 nM

Q: And the Ki [4]?
A: 4.48 µM

Q: And the Ratio Ki (Rattus norvegicus)?
A: 191

Q: Which Ki [1] does the source give for `CC(O)CN1[C@H](C)CN(CCSC(c2ccc(F)cc2)c2ccc(F)cc2)C[C@@H]1C` (mixture of isomers) here?
A: 5.62 nM

Q: What about the Ki [2] of the same molecule?
A: 23.1 nM

Q: And the IC50 [5]?
A: 635 nM

Q: What about the Activity [6] of the same molecule?
A: Non-Toxic

Q: What about the remaining at 1 h, 10 µM [7] of the same molecule?
A: < 10%

Q: What about the t1/2 ([8]; microsomes, 1 h, 10 µM) of the same molecule?
A: > 40 min

Q: What about the remaining at 1 h, 10 µM [9] of the same molecule?
A: > 30%

Q: What about the Drug metabolism [10] of the same molecule?
A: Metabolite_Detected

Q: What about the Ki [11] of the same molecule?
A: 58.3 nM

Q: What about the Ki [12] of the same molecule?
A: 100 nM

Q: What about the half-life at 10 µM [13] of the same molecule?
A: 20 min

Q: Which results are given for `C[C@@H]1CN(CCSC(c2ccc(F)cc2)c2ccc(F)cc2)C[C@H](C)N1C[C@@H](C)O`?
A: Ki [1]: 2.19 nM; Ki [2]: 39.4 nM; Ki [4]: 19.8 µM; remaining at 1 h, 10 µM [7]: 30%; half-life at 10 µM [8]: > 40 min; remaining at 1 h, 10 µM [9]: > 30%; Activity [14]: Non-Toxic

Q: What does the source list for `C[C@@H]1CN(CCSC(c2ccc(F)cc2)c2ccc(F)cc2)C[C@H](C)N1CC(O)Cc1ccccc1` (stereo not given in full)?
A: Ki [1]: 15.2 nM; Ratio Ki (Rattus norvegicus): 805

Q: Which results are given for `CC(=O)CN1CCN(CCSC(c2ccc(F)cc2)c2ccc(F)cc2)CC1`?
A: Ki [1]: 1.08 nM; Ki [2]: 182 nM; Ki [4]: 17.4 µM; Ratio Ki (Rattus norvegicus): 96

Q: Which Ki [1] does the source give for `O=C(CCc1ccccc1)N1CCN(CCSC(c2ccc(F)cc2)c2ccc(F)cc2)CC1` here?
A: 294 nM

Q: What about the Ki [2] of the same molecule?
A: 2830 nM

Q: What about the Ki [4] of the same molecule?
A: 2.54 µM

Q: What about the Ratio Ki (Rattus norvegicus) of the same molecule?
A: 0.9

Q: Which results are given for `C[C@@H]1CN(CCSC(c2ccc(F)cc2)c2ccc(F)cc2)C[C@H](C)N1`?
A: Ki [1]: 111 nM; Ki [2]: 92.3 nM; Ki [4]: 13.1 µM; Ratio Ki (Rattus norvegicus): 141

Q: With `C[C@@H]1CN(CC[S+]([O-])C(c2ccc(F)cc2)c2ccc(F)cc2)C[C@H](C)N1CC(O)Cc1ccccc1` (stereo not given in full) as the molecule, how does the Ki [1] read?
A: 75.4 nM

Q: What about the IC50 [5] of the same molecule?
A: 91.5 nM

Q: What about the Ki [15] of the same molecule?
A: 19.1 nM

Q: What about the remaining at 1 h, 10 µM [7] of the same molecule?
A: < 10%

Q: What about the Ratio Ki (Rattus norvegicus) of the same molecule?
A: 379

Q: And the Ki [11]?
A: 3.83 nM

Q: And the Ratio Ki (Homo sapiens)?
A: 5.8

Q: What about the Ki [12] of the same molecule?
A: 11.1 nM

Q: And the Selectivity ratio [16]?
A: 30

Q: What does the source list for `C[C@H](O)CN1CCN(CCSC(c2ccc(F)cc2)c2ccc(F)cc2)CC1`?
A: Ki [1]: 2.58 nM; Ki [2]: 37.9 nM; Ki [4]: 3.94 µM; Ratio Ki (Rattus norvegicus): 104

Q: What does the source list for `O[C@@H](Cc1ccccc1)CN1CCN(CCSC(c2ccc(F)cc2)c2ccc(F)cc2)CC1`?
A: Ki [1]: 7.72 nM; Ki [2]: 1.53 nM; Stability [3]: Unstable; Ki [4]: 1.39 µM; Ratio Ki (Rattus norvegicus): 908

Q: With `C[C@H](O)CN1[C@H](C)CN(CCSC(c2ccc(F)cc2)c2ccc(F)cc2)C[C@@H]1C` as the molecule, how does the Ki [1] read?
A: 5.95 nM

Q: What about the Ki [2] of the same molecule?
A: 28.5 nM

Q: And the Ki [4]?
A: 15.6 µM

Q: What about the remaining at 1 h, 10 µM [7] of the same molecule?
A: 10%

Q: What about the half-life at 10 µM [8] of the same molecule?
A: > 40 min

Q: And the remaining at 1 h, 10 µM [9]?
A: > 30%

Q: What about the Activity [14] of the same molecule?
A: Non-Toxic

Q: With `[O-][S+](CCN1CCN(CC(O)Cc2ccc(F)cc2)CC1)C(c1ccc(F)cc1)c1ccc(F)cc1` (stereo not given) as the molecule, how does the Ki [1] read?
A: 73.7 nM

Q: And the Ki [2]?
A: 1.29 nM

Q: What about the Stability [3] of the same molecule?
A: Unstable

Q: And the Ki [4]?
A: 12.3 µM

Q: What about the Ratio Ki (Rattus norvegicus) of the same molecule?
A: 9540

Q: Which Ki [1] does the source give for `Fc1ccc(C(SCCCN2CCN(CCCc3ccccc3)CC2)c2ccc(F)cc2)cc1` here?
A: 29.2 nM

Q: And the Ki [2]?
A: 8.68 nM

Q: And the Ki [4]?
A: 1.06 µM

Q: And the Ratio Ki (Rattus norvegicus)?
A: 122

Q: With `[O-][S+](CCN1CCN(C[C@H](O)Cc2ccccc2)CC1)C(c1ccc(F)cc1)c1ccc(F)cc1` (stereo not given in full) as the molecule, how does the Ki [1] read?
A: 331 nM

Q: What about the Ki [2] of the same molecule?
A: 3.63 nM

Q: And the Stability [3]?
A: Unstable

Q: And the Ki [4]?
A: 18.7 µM

Q: What about the Ratio Ki (Rattus norvegicus) of the same molecule?
A: 5150
